Here are results for six compounds from PMC9015489 (Chemmedchem, 2022).

Where only a bound is given, the exact number is not on record here.

One series concerns NRF2‐ARE pathway. Briefly: AREc32 luciferase reporter gene assay. In kind it is cell-based. The settings on record: for ARE specificity ratio, SR: SR = IC10/ECIR1.5, AREc32 cells, 24 h exposure. In outline:
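AREc32 cells in DMEM+GlutaMAX with 10% FBS and pen/strep, 2650/well, attached 24 h at 37 °C, 5% CO2. Test compound (1×10−15 to 1×10−2 M) for 24 h; tert‐butylhydroquinone as positive control. Luciferase read after PBS washes and Tris/Triton lysis. IR = signal/mean unexposed; ECIR1.5 by linear fit for IR<4. Imaged confluency versus unexposed cells gave IC10 from the linear range.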
(Reporter assays use an easily measured gene product as a stand-in for the process of interest.)

Series [1] is described as follows: Experimental distribution coefficient logD7.4. The settings on record: pH 7.4. The series is classed as physicochemical.
The next series addresses human serum albumin (Homo sapiens, UniProt P02768). The series can be described thus: Plasma protein binding estimated by an HPLC-based method. The series is classed as in vitro ADME.
In series [2] the target is human adenosine A2A receptors (Homo sapiens, UniProt P29274). The series can be described thus: Radioligand competition binding assay with [3H]CGS-21680. In outline:
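Membranes from CHO-S cells recombinantly expressing the human adenosine A2A receptor. Competition with the A2A-selective agonist radioligand [3H]CGS-21680. Test compound run at concentrations from 10 nM to 100 μM. Read-out is % inhibition of radioligand binding, with Ki estimated; n=3.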
A general note: In a radioligand displacement assay an active substance lowers the binding of a labelled ligand.

Another series relates to SARS‐CoV‐2 (B.3 strain). The series can be described thus: Vero-E6 SARS-CoV-2 plaque reduction assay. In kind it is cell-based. (Plaque reduction counts the foci of infection that form in a cell layer.)
The mark [3] stands for this setting: read-out: % inhibition of radioligand binding.

human serum albumin, sequence (P02768 25-609): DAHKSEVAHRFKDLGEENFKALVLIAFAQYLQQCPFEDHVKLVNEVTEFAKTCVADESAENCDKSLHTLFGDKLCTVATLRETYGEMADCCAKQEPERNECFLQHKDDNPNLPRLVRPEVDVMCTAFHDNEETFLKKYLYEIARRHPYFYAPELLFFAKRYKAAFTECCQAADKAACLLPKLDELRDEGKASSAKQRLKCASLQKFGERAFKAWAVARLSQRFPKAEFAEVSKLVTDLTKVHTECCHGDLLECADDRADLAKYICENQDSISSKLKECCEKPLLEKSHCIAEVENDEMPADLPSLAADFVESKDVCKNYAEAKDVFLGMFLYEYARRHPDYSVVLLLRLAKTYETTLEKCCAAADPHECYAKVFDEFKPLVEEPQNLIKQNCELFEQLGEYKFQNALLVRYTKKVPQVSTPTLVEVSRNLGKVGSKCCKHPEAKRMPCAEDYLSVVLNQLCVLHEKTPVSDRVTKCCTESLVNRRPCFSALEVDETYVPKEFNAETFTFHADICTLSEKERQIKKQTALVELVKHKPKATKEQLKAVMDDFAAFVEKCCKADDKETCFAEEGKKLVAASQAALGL
human adenosine A2A receptors, sequence (P29274 whole entry): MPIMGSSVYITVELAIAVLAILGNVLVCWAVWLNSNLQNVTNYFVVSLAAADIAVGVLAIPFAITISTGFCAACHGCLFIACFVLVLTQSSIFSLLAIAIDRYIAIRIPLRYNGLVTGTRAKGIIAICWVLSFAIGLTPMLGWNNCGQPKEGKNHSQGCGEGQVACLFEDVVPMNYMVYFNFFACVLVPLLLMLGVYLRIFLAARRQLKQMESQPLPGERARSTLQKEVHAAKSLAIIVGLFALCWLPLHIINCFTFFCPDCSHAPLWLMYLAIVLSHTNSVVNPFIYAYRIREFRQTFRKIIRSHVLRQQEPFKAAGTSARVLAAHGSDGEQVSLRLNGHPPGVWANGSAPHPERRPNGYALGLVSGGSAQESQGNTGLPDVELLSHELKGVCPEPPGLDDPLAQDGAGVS

Regarding `C=C1CCC2[C@](C)(C(=O)NCCC)[C@H](O)CC[C@@]2(C)[C@@H]1C/C=C1/C(=O)OC[C@H]1O` (stereo partly drawn) [16 a, (1S,2R,4aS,5R)‐2‐Hydroxy‐5‐[(2E)‐2‐[(4S)‐4‐hydroxy‐2‐oxo‐tetrahydrofuran‐3‐ylidene]ethyl]‐1,4 a‐dimethyl‐6‐methylene‐N‐propyl‐decalin‐1‐carboxamide], the “ARE specificity ratio, SR” value in the series on NRF2‐ARE pathway stood at 35.6. The same compound gave a chromatographic logD in series [1] of 1.9. The fraction unbound on human serum albumin was 0.17.

With `C=C1CCC2[C@](C)(C(=O)NCCc3ccccc3)[C@H](O)CC[C@@]2(C)[C@@H]1C/C=C1/C(=O)OC[C@H]1O` (stereo partly drawn) [16 b, (1S,2R,4aS,5R)‐2‐Hydroxy‐5‐[(2E)‐2‐[(4S)‐4‐hydroxy‐2‐oxo‐tetrahydrofuran‐3‐ylidene]ethyl]‐1,4 a‐dimethyl‐6‐methylene‐N‐(2‐phenylethyl)decalin‐1‐carboxamide], the “ARE specificity ratio, SR” value with NRF2‐ARE pathway came out at 10.8. In series [1], the chromatographic logD was 2.5. On human serum albumin, the fraction unbound was 0.62.

Take `C=C1CCC2[C@](C)(C(=O)NCCOCCOCCOCCOC)[C@H](O)CC[C@@]2(C)[C@@H]1C/C=C1/C(=O)OC[C@H]1O` (stereo partly drawn) [16 c, (1S,2R,4aS,5R)‐2‐Hydroxy‐5‐[(2E)‐2‐[(4S)‐4‐hydroxy‐2‐oxo‐tetrahydrofuran‐3‐ylidene]ethyl]‐N‐[2‐[2‐[2‐(2‐methoxy‐ethoxy)ethoxy]ethoxy]ethyl]‐1,4 a‐dimethyl‐6‐methylene‐decalin‐1‐carboxamide]: the “ARE specificity ratio, SR” value in the series with NRF2‐ARE pathway is 13.3. Also, in series [1], the chromatographic logD came out at 1.3. The fraction unbound at human serum albumin is 0.08.

Consider `C=C1CC[C@@H]2[C@](C)(CO)[C@H](O)CC[C@@]2(C)[C@@H]1C/C=C1/C(=O)OC[C@H]1O` [Compound 1, Andrographolide], for which, in the series on NRF2‐ARE pathway, the “ARE specificity ratio, SR” value worked out at 19.4. Further, the “Effect on Vero-E6 cell proliferation (crystal violet staining)” value in the series on Vero‐E6 cells (at 10 μM) was “inhibited cell proliferation”. Further, the “Toxicity on attached Vero-E6 cells” value with Vero‐E6 cells (at any concentration (0.5-10 μM)) is reported as “did not show toxicity”. The inhibition constant (Ki) in series [2] is > 100 µM. In series [2] (setting [3]), the inhibition at 10 µM amounted to 7% and the inhibition at 100 µM stood at 33%.

In the case of `C=C1CCC2[C@](C)(CO)[C@H](O)CC[C@@]2(C)[C@@H]1CCC1C(=O)OC[C@H]1O` (stereo partly drawn) [Compound 11, (4S)‐3‐[2‐[(1R,5R,6R,8aS)‐6‐Hydroxy‐5‐(hydroxymethyl)‐5,8 a‐dimethyl‐2‐methylene‐decalin‐1‐yl]ethyl]‐4‐hydroxy‐tetrahydrofuran‐2‐one], the “Anti-SARS-CoV-2 activity (in words)” value in the series with SARS‐CoV‐2 (B.3 strain) is “did not possess anti‐SARS‐CoV‐2 activities”.

Take `CC(C)(C)c1cc(O)ccc1O` [Tert‐butylhydroquinone, reference compound]: the ECIR1.5 with NRF2‐ARE pathway (effect concentration causing an induction ratio (IR) of 1.5, linear model, 24 h) is 3.4 ± 0.2 µM.

In general, chromatographic logD refers to lipophilicity estimated from chromatographic retention. Broadly, the fraction unbound is free concentration divided by total concentration. A word on the Ki: it is a measure of affinity in units of concentration, obtained from inhibition or displacement. Read a low Ki as tighter binding. For orientation: inhibition means the relative decrease from the control value, in per cent.
